Here are results for six compounds from PMC3041911 (Journal of Molecular Neuroscience, 2010).

The test system of series [1] is Aβ38, Aβ40 and Aβ42 formation in H4 cells overexpressing human APPK595N/M596L. The experiment in a line: Aβ secretion assay. The following applies: for Emax: Homo sapiens; for Aβ38 E max / Aβ40 E max / Aβ42 E max / IC50: H4 cells hAPPK595N/M596L, 24 h treatment; for Effect on Aβ species at low nanomolar (sub-inhibitory) concentrations: low nanomolar concentrations (DAPT: 10 nM). It counts as cell-based. The procedure, abridged:
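H4 human neuroglioma line stably transfected with human APP695 K595N/M596L (Swedish) under a CMV/chicken β-actin promoter. Cells were plated at 1×10^4 per 96-well in OptiMEM with 10% FBS, 1% penicillin/streptomycin, 200 μg/ml hygromycin-B and 2.5 μg/ml blasticidin-S. After 48 h the medium was exchanged and cells were dosed for 24 h at 37°C, 5% CO2 with DMSO-dissolved compound at a range of concentrations, vehicle constant.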

The subject of series [2] is H4 cells overexpressing human APPK595N/M596L. In words: MTT viability assay, H4 cells. In kind it is cell-based. The following applies: data not shown. On the technique in general: Tetrazolium assays rely on reduction of a dye to a coloured formazan, in cell work by metabolically active cells.
Series [3] concerns primary chicken telencephalic neurons. In words: MTT viability assay, primary chicken neurons. It counts as cell-based. To be noted: data not shown. A digest of the protocol:
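MTT viability assay in primary E8 chicken telencephalic neurons. Neurons were plated at 3×10^5 per poly-D-lysine-coated 96-well in DMEM with 5% Nu Serum, 0.01% gentamicin and 2 mM L-glutamine, kept at 37°C, 5% CO2, and exposed to DMSO-dissolved compound over a concentration range.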

Series [4] concerns Aβ38, Aβ40 and Aβ42 formation in primary chicken telencephalic neurons. In words: Aβ secretion assay. In kind it is cell-based. The following applies: for Aβ38 E max / Aβ40 E max / Aβ42 E max / IC50: 24 h treatment. A digest of the protocol: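 Telencephalic neurons from E8 Lohman Brown chicken embryos, mechanically dissociated through a nylon sieve. Neurons were plated at 1.8×10^6 per poly-D-lysine-coated 24-well in DMEM (4.5 g glucose/l, 5% Nu Serum, 0.01% gentamicin, 2 mM L-glutamine). After 48 h the medium was exchanged and neurons were treated for 24 h at 37°C, 5% CO2 with DMSO-dissolved compound at a range of concentrations, vehicle constant.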

Another series concerns Aβ42 levels. To be noted: 100 μM; ref Okochi et al. [2006]; cited from earlier work.
The subject of series [5] is total Aβ content in brain tissue. The following applies: in vivo administration; ref Dovey et al. [2001]; cited from earlier work.
For series [6], the system named is Aβ formation in primary human neuronal cultures. To be noted: read-out: IC50 Aβ total, ref Dovey et al. [2001]; cited from earlier work.
Setting [7] is: H4 cells, 100 μM compound, 24 h, mean ± SEM.
Setting [8] is: primary chicken neurons, 10 μM compound, 24 h, mean ± SEM.
[9] abbreviates: primary chicken neurons, 50 μM compound, 24 h, mean ± SEM.
[10] abbreviates: H4 cells, 10 μM compound, 24 h, mean ± SEM.
The mark [11] stands for this setting: read-out: Aβ38 IC50, primary chicken neurons.
Setting [12] is: read-out: Aβ40 IC50, primary chicken neurons.
Where [13] appears, read: read-out: Aβ42 IC50, primary chicken neurons.
Setting [14] is: primary chicken neurons, 25 μM compound, 24 h, mean ± SEM.

Where “and” joins values, the source holds several entries; their conditions need not be identical. Equal entries are not always repeated. Where two headings read alike, the source gives them in different places. A value given as a limit tells only on which side of the number the result lay.

As for `O=C(O)c1cc(Oc2ccc([N+](=O)[O-])cc2)cc(Oc2ccc([N+](=O)[O-])cc2)c1` [CW, 3,5-bis(4-nitrophenoxy)benzoic acid], the figures for the “Aβ38 level in percent of vehicle-treated cultures” value (“Aβ38 level in percent” below) in series [1] (setting [7]), in series [4] (setting [8]) and in series [4] (setting [9]) were 287.5 ± 31.2%, 127.9 ± 0.9% and 159.3 ± 8.0%, respectively. Also, the “Aβ42 level in percent of vehicle-treated cultures” value (“Aβ42 level in percent” for short) is recorded as 16.0 ± 1.8% in series [1] (setting [7]), 63.6 ± 2.4% in series [4] (setting [8]) and 29.9 ± 1.2% in series [4] (setting [9]). For the same compound, the “Concentration at which Aβ42 levels start to decline” value in series [1] (H4 cells, 24 h) came out at 50 µM; in series [4] (primary chicken neurons, 24 h), 5 µM. For the same compound, the Emax in series [1] (24 h, read-out: Aβ42 E max) was 100%. Besides, the “Cell viability (MTT), result in words” value in series [2] was “no cell toxicity”. Moreover, the “Concentration at which toxicity starts (viability assay)” value in series [3] was determined as 150 µM. Further, in series [4] (primary chicken neurons, up to 50 μM compound), the “Aβ40 content (effect in words)” value is listed as “unchanged”. In the series with Aβ42 levels, the “Effect on Aβ42 levels” value is recorded as “reduce Aβ42 levels”.
On to `CCCC[C@@H](C=O)NC(=O)[C@H](CC(C)C)NC(=O)OCc1ccccc1` [Calpeptin, benzyloxycarbonylleucyl-norleucinal], for which the figures for the “Aβ38 level in percent” value in series [1] (setting [10]) and in series [4] (setting [8]) were 12.9 ± 2.6% and 31.1 ± 1.8%, respectively. Besides, the entries for the “Aβ40 level in percent of vehicle-treated cultures” value in series [1] (setting [10]) and in series [4] (setting [8]) were 35.5 ± 2.2% and 89.9 ± 3.8%, respectively. For the same compound, the “Aβ42 level in percent” value is recorded as 90.3 ± 6.0% in series [1] (setting [10]) and 259.3 ± 7.3% in series [4] (setting [8]). For the same compound, the “Effect on Aβ levels up to 1 μM” value in series [1] (H4 cells, up to a concentration of 1 μM) is on record as “did not evoke any dramatic changes”; in series [4] (primary chicken neurons, up to a concentration of 1 μM), “no effect”. Further, the Emax in series [1] (24 h, read-out: Aβ38 E max) was found to be 100%; in series [1] (24 h, read-out: Aβ40 E max), 100%. Moreover, the “Cell viability (MTT), result in words” value in series [2] and in series [3] was “No toxicity” in each case.
As usually defined, the IC50 is the concentration that inhibits the measured activity by half. In the case of `COC(=O)[C@@H](NC(=O)[C@H](C)NC(=O)Cc1cc(F)cc(F)c1)c1ccccc1` [DAPM, N-(N-3,5-difluorophenacetyl)-L-alanyl-S-phenylglycine methyl ester], the “Aβ38 E max” value in series [1] and in series [4] (primary chicken neurons) was 100% each time. For the same compound, the “Aβ40 E max” value in series [1] and in series [4] (primary chicken neurons) was 100% each time. For the same compound, the “Aβ42 E max” value in series [1] and in series [4] (primary chicken neurons) was 100% throughout. The “Concentration at which Aβ38, Aβ40 and Aβ42 levels start to decline” value (from here on “Concentration at which Aβ38”) in series [1] (H4 cells, 24 h) is 50 nM; in series [4] (primary chicken neurons, 24 h) it was 50 nM. Moreover, the results for the “Effect on Aβ species at low nanomolar (sub-inhibitory) concentrations” value in series [1] (H4 cells) and in series [4] (primary chicken neurons) were “increase of all three Aβ forms” and “no increase in Aβ secretion”, respectively. The IC50 was 19.9 nM and 20 nM in series [1] (read-out: Aβ38 IC50); 23.1 nM and 23 nM in series [1] (read-out: Aβ40 IC50); 25.9 nM and 26 nM in series [1] (read-out: Aβ42 IC50); 61.9 nM in series [4] (setting [11]); 99.7 nM and 100 nM in series [4] (setting [12]); 107 nM in series [4] (setting [13]). For the same compound, the “Cell viability (MTT), result in words” value in series [2] and in series [3] was “no effect on cell viability” throughout.
For the compound `C[C@H](NC(=O)Cc1cc(F)cc(F)c1)C(=O)N[C@H](C(=O)OC(C)(C)C)c1ccccc1` [DAPT, N-[N-(3,5-difluorophenacetyl-L-alanyl)]-S-phenylglycine t-butyl ester], the “Aβ38 E max” value in series [1] and in series [4] (primary chicken neurons) was 100% in each case. Moreover, the “Aβ40 E max” value in series [1] and in series [4] (primary chicken neurons) was 100% throughout. In addition, the “Aβ42 E max” value in series [1] and in series [4] (primary chicken neurons) was 100% throughout. For the same compound, the “Concentration at which Aβ38” value came to 50 nM in series [1] (H4 cells, 24 h) and 100 nM in series [4] (primary chicken neurons, 24 h). Moreover, the “Effect on Aβ species at low nanomolar (sub-inhibitory) concentrations” value in series [1] (H4 cells) was “increased the formation of all three Aβ species”; in series [4] (primary chicken neurons), “no dramatic increase in Aβ levels”. Further, the IC50 in series [1] (read-out: Aβ38 IC50) was 50.3 nM and 50 nM; in series [1] (read-out: Aβ40 IC50), 61.4 nM and 61 nM; in series [1] (read-out: Aβ42 IC50), 63.8 nM and 64 nM; in series [6], 115 nM; in series [4] (setting [11]), 71.2 nM; in series [4] (setting [12]), 92.8 nM and 93 nM. The IC50 in series [4] (setting [13]) is 101 nM. The “Cell viability (MTT), result in words” value in series [2] and in series [3] was “not affected” throughout. Further, in series [5], the “Concentration in brain tissue that reduced total Aβ content” value is at least 200 nM.
On to `CSc1ccc(/C=C2/C(C)=C(CC(=O)O)c3cc(F)ccc32)cc1` [Sulindac sulfide, (Z)-5-fluoro-2-methyl-1-[p-(methylthio)benzylidene]indene-3-acetic acid], for which the “Aβ42 level in percent” value in series [1] (H4 cells, 50 μM compound, 24 h, mean ± SEM) was determined as 75.0 ± 7.1%; in series [1] (setting [7]), 39.3 ± 2.0%; in series [4] (setting [14]), 54.7 ± 6.4%; in series [4] (setting [9]), 25.3 ± 2.1%. In series [1] (H4 cells, 100 μM compound, 24 h), the “Aβ40 production (effect in words)” value is given as “unaltered”. The “Concentration at which Aβ42 levels start to decline” value in series [1] (H4 cells, 24 h) worked out at 50 µM; in series [4] (primary chicken neurons, 24 h), 25 µM. In addition, in series [1] (24 h, read-out: Aβ42 E max), the Emax is 100%. For the same compound, the “Concentration at which cell toxicity starts (viability assay)” value in series [2] (minor cell toxicity) came out at 150 µM. Further, the “Concentration at which toxicity starts (viability assay)” value in series [3] worked out at 75 µM. The “Aβ38 level in percent” value in series [4] (setting [14]) is reported as “approximately 149.7 ± 6.4%”.
Consider β-secretase inhibitor IV, for which the results for the “Aβ38 E max” value in series [1] and in series [4] (primary chicken neurons) were 88% and 91%, respectively. Further, the “Aβ40 E max” value in series [1] amounted to 79%; in series [4] (primary chicken neurons), 76%. The “Aβ42 E max” value in series [1] amounted to 86%; in series [4] (primary chicken neurons) it was 70%. In addition, the IC50 worked out at 92.3 nM in series [1] (read-out: Aβ38 IC50); 125 nM in series [1] (read-out: Aβ40 IC50); 216 nM in series [1] (read-out: Aβ42 IC50); 3.7 nM in series [4] (setting [11]); 4.7 nM in series [4] (setting [12]); 4.8 nM in series [4] (setting [13]). Further, the “Cell viability (MTT), result in words” value in series [2] and in series [3] was “no reduction in cell viability” in each case. Moreover, in series [4] (primary chicken neurons versus H4 cells hAPPK595N/M596L), the “Potency of BACE-1 inhibition in primary cells relative to H4 cell line” value is on record as “approximately tenfold more potent”. In addition, the “Concentration at which Aβ38” value in series [4] (primary chicken neurons, 24 h) is listed as 5 nM. For the same compound, the Aβ42 reduction entry in series [4] (primary chicken neurons, inhibitor concentration 25 nM) is “more than 50%”.
